Only some compounds are listed: those with a hit (about 2% of all), similar ones and a draw of the others.
DNA FID counter: fluorescent intercalator displacement, NS3 helicase counter-screen | hit rate 0.17% among 290,000 | inhibition, % at 7.9 µM | DNA fluorescent intercalator displacement, fluorescence; in the data active = inhibition above about 37%;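 note: 0% = vehicle and 100% = reference compound; higher means more ethidium bromide displaced from hairpin DNA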
ZTA counter: ZTA (EBV) inhibition in EBNA-1 counter-screen | P03206 | ZTA-DNA binding, fluorescence polarization | inhibition, % at 11 µM | hit rate 0.15% among 320,000 | AID 2234; in the data active = inhibition above about 33%
Target sequence (P03206 whole entry, looked up): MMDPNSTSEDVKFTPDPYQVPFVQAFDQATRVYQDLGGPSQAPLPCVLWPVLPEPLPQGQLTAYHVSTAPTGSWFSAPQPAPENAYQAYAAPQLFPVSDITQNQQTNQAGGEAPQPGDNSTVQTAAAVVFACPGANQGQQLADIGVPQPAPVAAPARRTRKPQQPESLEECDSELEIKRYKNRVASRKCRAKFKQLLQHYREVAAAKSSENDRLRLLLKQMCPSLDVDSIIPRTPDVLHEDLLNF
HCV NS3 hel inh: HCV NS3 helicase inhibition; inhibition, % at 10.9 µM; hit rate 0.56% among 290,000; NS3 helicase DNA unwinding, Cy5 molecular beacon fluorescence;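 active = inhibition above the mean of all tested compounds plus 3 SD, set per campaign, cut at about 35% in these data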;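 note: 0% = DMSO wells and 100% = thioflavine S control wells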
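Control set: DMSO versus 110 µM thioflavine S; Material: NS3 helicase fragment of HCV; Measured by: Cy5 fluorescence at 0 and 60 min, beacon hairpin quenching; Read-out basis: percent inhibition from t60/t0 fluorescence ratio; Times: reaction time 60 min, 25 °C; Repeats: single replicate; Compound dosing: single dose, 10.9 µM nominal final, DMSO 0.8% final.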
GPR7 antagonist: blocks human GPR7 receptor signaling; inhibition, % at 4.4 µM; P48145; hit rate 1.1% among 290,000; AID 1861; GPR7-expressing cells, fluorescence antagonist assay; in the data active = inhibition above about 16%, passing the limit was not always enough;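 note: cells stimulated with the agonist NPW; 0% = agonist with vehicle and 100% = vehicle without agonist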
Target sequence (P48145 whole entry, looked up): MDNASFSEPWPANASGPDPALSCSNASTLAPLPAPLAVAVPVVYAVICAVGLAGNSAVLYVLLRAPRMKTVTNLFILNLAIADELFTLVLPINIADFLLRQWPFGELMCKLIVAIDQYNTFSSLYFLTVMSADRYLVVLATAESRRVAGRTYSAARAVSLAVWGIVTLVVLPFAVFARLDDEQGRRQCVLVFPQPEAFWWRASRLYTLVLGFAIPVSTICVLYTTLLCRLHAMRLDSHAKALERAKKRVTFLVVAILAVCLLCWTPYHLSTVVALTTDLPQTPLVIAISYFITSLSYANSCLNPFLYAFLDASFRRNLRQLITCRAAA
EBNA-1 inh: blocks EBNA-1 binding to DNA; EBNA-1 DNA binding, fluorescence polarization; inhibition, % at 14.8 µM; hit rate 0.34% among 300,000; AID 1950; in the data active = inhibition above about 28%
Numbers without * were called inactive; . = not tested or not shown.

SMILES	DNA FID counter	ZTA counter	HCV NS3 hel inh	GPR7 antagonist	EBNA-1 inh
Cc1ccc(-c2c(C(=O)Nc3ccccc3C)c(C)[nH]c(=S)c2C#N)o1	-22	5	39*	-15	4
O=C(O)c1cc(Cl)ccc1-c1ccc(/C=C/c2cc(C(F)(F)F)[nH]c(=O)n2)o1	-20	53*	35	13	43*
CN(C)S(=O)(=O)c1ccc(C(=O)OCC(=O)c2ccc(OC(F)F)cc2OC(F)F)cc1	-12	6	-16	18*	3
COc1ccc(Nc2cc(C(=O)NCCCN3CCN(C)CC3)c3ccccc3n2)cc1	41*	-17	-26	-5	-20
COc1ccc(/C=C2\CCC(C3CCCC3)C2=O)c(OC)c1OC (stereo unspecified)	-14	-3	7	10	3
COc1ccccc1OCC(O)Cn1c(=N)n(CCN2CCCCC2)c2ccccc21 (stereo unspecified)	35	7	-23	25*	3
CCN(CC)Cc1cc(Nc2ccnc3cc(Cl)ccc23)ccc1O	69*	-13	26	-5	-4
O=S(=O)(NCC(O)c1ccccc1)c1cc(Cl)sc1Cl (stereo unspecified)	-17	18	3	-16	14
NC(=O)c1sc2nc(-c3cccs3)ccc2c1N	-4	-18	0	9	0
COc1ccc(N(C)S(=O)(=O)c2cccc(C(=O)OCC(=O)NCc3ccccc3OC)c2)cc1	-31	-2	-15	19*	-2
CCN(CC)CCNc1ccnc2cc(Cl)ccc12	48*	16	18	-1	2
COc1ccc(C=O)cc1COc1ccc(Cl)cc1[N+](=O)[O-]	7	-4	2	-1	5
CCN(CC(=O)Nc1c(F)cccc1F)C(=O)CCN1C(=O)C2CCCCC2C1=O (stereo unspecified)	.	8	.	.	7
COc1ccc(-c2cc(C(=O)NCc3cccnc3)no2)cc1	-12	15	2	18*	-12
O=C(N/N=C/c1cccc(F)c1)c1cc(-c2ccco2)nc2ccccc12	-6	-4	40*	-12	10
Cc1oc(-c2ccc(Cl)cc2)nc1CN1CCCC(C(=O)NCCCN2CCOCC2)C1 (stereo unspecified)	45*	2	-59	21	-5
O=C(O)/C(=C\c1ccco1)NC(=O)c1ccco1	1	4	-3	-7	0
CCN(CC)CCn1nc2c3c(cccc3c1=O)-c1ccccc1-2	40*	-15	19	-11	-3
N#CCC(=O)N/N=C\c1ccccc1OC/C=C/c1ccccc1	-32	-18	20	17	-14
CSc1ccc(S(=O)(=O)N2CCC(C(=O)NCc3ccccn3)CC2)cc1	-22	-22	13	2	-4
CCOC(=O)CS(=O)(=O)c1nc(-c2ccccc2)cc(C(F)(F)F)n1	-15	16	12	39*	-5
Cc1cccc(C)c1OCc1cc(C(=O)NCc2cn(C)nc2C)no1	-38	2	-2	-9	3
O=C1c2ccccc2C(Nc2cccnc2)N1Cc1ccccc1 (stereo unspecified)	-10	-4	4	-5	6
O=C(O)CCN1C(=O)c2ccccc2C1=O	4	8	-37	18*	-1
COc1ccc(NC(=O)CCNS(=O)(=O)c2cccc3nonc23)c(OC)c1	-7	12	1	-1	9
SMILES	DNA FID counter	ZTA counter	HCV NS3 hel inh	GPR7 antagonist	EBNA-1 inh
CC1=C(C(=O)Nc2ccc(Cl)cc2)C(c2cccs2)n2nnnc2N1 (stereo unspecified)	3	15	-2	20*	2
CCn1c(CC(=O)Nc2ccc(F)cc2)nnc1SCC(=O)Nc1nncs1	-12	9	-1	-4	-4
O=C(NCC1CCCO1)/C(=C/c1ccccc1F)NC(=O)c1ccccc1 (stereo unspecified)	0	0	1	-9	-6
O=C1C=C(NCc2ccc(Cl)cc2Cl)C2(CCCCC2)O1	-13	3	9	21*	0
O=C1CSC(=S)N1/N=C/c1ccc2c(c1)OCCO2	-4	-8	21	-17	-2
CS(=O)(=O)Nc1cccc(C2=NN(S(=O)(=O)c3ccc(F)cc3)C(c3cccs3)C2)c1 (stereo unspecified)	-16	-15	-14	19*	-3
Cc1ccc(CNS(=O)(=O)c2ccc(CN3C(=O)c4cccnc4C3=O)cc2)o1	-10	3	-3	-4	-8
O=C1N/C(=N\S(=O)(=O)Cc2ccccc2)S/C1=C/c1cc([N+](=O)[O-])ccc1O	-7	19	17	18*	10
COc1ccc(C(=O)c2cc([N+](=O)[O-])ccc2N2CCN(C)CC2)cc1	40*	0	-21	34*	0
CC1CCCCN1C(=O)CN1C(=O)CSc2ccc(S(=O)(=O)N3CCOCC3)cc21 (stereo unspecified)	-18	-3	3	8	-5
CC(C)c1ccc(/C=C(\c2nc3ccccc3[nH]2)S(=O)(=O)c2ccccc2)cc1	-22	10	-11	28*	-5
COc1ccc(CC(=O)Nc2ccc(S(=O)(=O)N3CCOCC3)cc2)cc1	.	14	.	.	.
COc1ccc(OC)c(Nc2cc(C(=O)NCCCN3CCOCC3)c3ccccc3n2)c1	41*	0	-49	-7	0
N=c1c(C(=O)NC2CCCC2)cc2c(=O)n3ccccc3nc2n1CC1CCCO1 (stereo unspecified)	-3	7	12	7	2
O=C(COc1ccc(Br)cc1)NNC(=O)c1ccc(-n2cncn2)c([N+](=O)[O-])c1	.	-12	.	.	.
CCOC(=O)c1c(/N=C/c2cc([N+](=O)[O-])ccc2O)sc(C)c1C	0	-12	15	23*	9
O=C(CN(c1cccc(C(F)(F)F)c1)S(=O)(=O)c1ccc(Cl)c([N+](=O)[O-])c1)NCc1ccccc1	-4	1	-4	41*	0
O=C(c1ccccc1Cc1ccccc1)N1CCN(S(=O)(=O)c2ccccc2[N+](=O)[O-])CC1	.	22	.	.	3
Cc1cc(C)cc(N=Cc2c(O)c3ccccc3oc2=O)c1	2	-3	12	-5	0
CC(C)CCn1c(=O)c2sccc2n2c(CCCC(=O)N3CCN(c4ccccn4)CC3)nnc12	-58	9	5	-5	2
COc1ccc(-c2cc(C(=O)Nc3ccc(C(N)=O)cc3)c3ccccc3n2)cc1	-20	7	-21	-7	-7
c1ccc(COc2ccccc2CNC23CC4CC(CC(C4)C2)C3)cc1	25	-14	-49	36*	-11
COc1ccc(N(C)S(=O)(=O)c2cccc3cccnc23)c(OC)c1	-15	2	-5	-1	-8
CC(C)(C)c1ccc(OCCC(=O)OCC(=O)N2c3ccccc3NC(=O)C2(C)C)cc1	.	0	.	.	5
Brc1ccc(CSc2nnc(-c3ccccn3)n2Cc2ccco2)cc1	-28	-1	-7	18*	-19
Cn1c(CCN2CCN(c3ccccn3)CC2)nc2cc(NS(=O)(=O)c3ccccc3)ccc21	11	-3	-19	13	-3
Cc1c(CC(=O)O)c(=O)oc2c(C)c(OCc3ccc(F)cc3F)ccc12	-17	4	6	-7	6

From PubChem BioAssay
